Data set [1] addresses MAP/microtubule affinity-regulating kinase 4 (Homo sapiens, UniProt Q96L34). In words: Binding affinity to MARK4 in SILAC-labeled human MDA-MB-231 cells lysate by mass spectrometry based kinAffinity assay. Format: subcellular. Summed up: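 Chemical proteomics: MDA-MB-231 lysate bound to matrix of immobilized broad kinase inhibitors at several densities (BC50), then competed with increasing free compound (CC50); proteins quantified by mass spectrometry, Kd via Cheng-Prusoff. Two competition formats run in parallel to check equilibrium.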

Data set [2] addresses Hepatocyte growth factor receptor (Homo sapiens, UniProt P08581). In words: Binding affinity to c-MET in SILAC-labeled human MDA-MB-231 cells lysate by mass spectrometry based kinAffinity assay. It is filed as subcellular. In a few lines:
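MDA-MB-231 lysate applied to KinAffinity matrix of immobilized broadband kinase inhibitors at graded densities to obtain BC50 per target. Competition then run with increasing free compound to give CC50; Kd derived by Cheng-Prusoff. Two competition experiments in parallel to check equilibrium, one with lysate pre-incubated with compound before adding matrix. Quantitation by mass spectrometry.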

The target of data set [3] is T1, Tyrosine-protein kinase CSK (Homo sapiens, UniProt P41240). In words: Inhibition of CSK (unknown origin) using fluorescently-labeled peptide as substrate at 10 uM by IMAP fluorescence polarization assay.
Data set [4] has as its target Tyrosine-protein kinase SYK (Homo sapiens) (UniProt P43405). Nature of the data set: Binding affinity to SYK (unknown origin) at 10 uM.
The target of data set [5] is Proto-oncogene tyrosine-protein kinase receptor Ret (Homo sapiens) (UniProt P07949). Nature of the data set: Inhibition of RET (unknown origin) using fluorescence labeled peptide as substrate at 10 uM by IMAP assay. Summed up:
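Kinase selectivity profiling, run by a contract lab, with the test compound at 10 µmol/L in triplicate. In the IMAP format, the kinase phosphorylates a fluorescently labelled substrate peptide in solution. A binding solution of trivalent metal-based nanoparticles is then added to capture the phosphopeptide, and the drop in rotational speed is read as fluorescence polarization. Results are given as percent inhibition of each kinase.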

Data set [6] deals with T1, Tyrosine-protein kinase CSK. Nature of the data set: Inhibition of CSK (unknown origin) using fluorescence labeled peptide as substrate at 10 uM by IMAP assay. Summed up:
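IMAP fluorescence-polarization kinase assay at 10 µmol/L compound, run in triplicate by a contract lab. A fluorescently labeled substrate peptide is phosphorylated, then nanoparticles carrying trivalent metal bind the phosphopeptide and slow its rotation. Read-out is fluorescence polarization, expressed as percent inhibition.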

Data set [7] is described as follows: Toxicity in mouse allografted with AXL expressing mouse MXT cells assessed as morbidity at 15 mg/kg, ip qd administered 21 consecutive days. It is filed as organism-based. The settings on record: in vivo.

Activity calls are given as the source filed them. No cut-off for these calls is given here.

T1 sequence (P41240 2-450 limits assumed): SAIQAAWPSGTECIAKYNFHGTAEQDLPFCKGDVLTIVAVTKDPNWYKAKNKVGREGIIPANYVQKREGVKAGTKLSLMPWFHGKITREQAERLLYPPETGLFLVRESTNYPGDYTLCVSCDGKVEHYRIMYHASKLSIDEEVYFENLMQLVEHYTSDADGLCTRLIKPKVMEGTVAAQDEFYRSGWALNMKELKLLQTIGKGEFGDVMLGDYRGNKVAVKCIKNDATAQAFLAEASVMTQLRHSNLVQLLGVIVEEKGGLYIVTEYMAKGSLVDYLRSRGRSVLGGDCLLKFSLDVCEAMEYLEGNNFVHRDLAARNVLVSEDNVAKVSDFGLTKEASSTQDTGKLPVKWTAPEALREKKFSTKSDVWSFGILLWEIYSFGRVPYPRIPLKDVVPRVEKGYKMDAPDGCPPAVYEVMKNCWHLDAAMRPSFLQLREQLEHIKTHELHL
Hepatocyte growth factor receptor, sequence (P08581 whole entry): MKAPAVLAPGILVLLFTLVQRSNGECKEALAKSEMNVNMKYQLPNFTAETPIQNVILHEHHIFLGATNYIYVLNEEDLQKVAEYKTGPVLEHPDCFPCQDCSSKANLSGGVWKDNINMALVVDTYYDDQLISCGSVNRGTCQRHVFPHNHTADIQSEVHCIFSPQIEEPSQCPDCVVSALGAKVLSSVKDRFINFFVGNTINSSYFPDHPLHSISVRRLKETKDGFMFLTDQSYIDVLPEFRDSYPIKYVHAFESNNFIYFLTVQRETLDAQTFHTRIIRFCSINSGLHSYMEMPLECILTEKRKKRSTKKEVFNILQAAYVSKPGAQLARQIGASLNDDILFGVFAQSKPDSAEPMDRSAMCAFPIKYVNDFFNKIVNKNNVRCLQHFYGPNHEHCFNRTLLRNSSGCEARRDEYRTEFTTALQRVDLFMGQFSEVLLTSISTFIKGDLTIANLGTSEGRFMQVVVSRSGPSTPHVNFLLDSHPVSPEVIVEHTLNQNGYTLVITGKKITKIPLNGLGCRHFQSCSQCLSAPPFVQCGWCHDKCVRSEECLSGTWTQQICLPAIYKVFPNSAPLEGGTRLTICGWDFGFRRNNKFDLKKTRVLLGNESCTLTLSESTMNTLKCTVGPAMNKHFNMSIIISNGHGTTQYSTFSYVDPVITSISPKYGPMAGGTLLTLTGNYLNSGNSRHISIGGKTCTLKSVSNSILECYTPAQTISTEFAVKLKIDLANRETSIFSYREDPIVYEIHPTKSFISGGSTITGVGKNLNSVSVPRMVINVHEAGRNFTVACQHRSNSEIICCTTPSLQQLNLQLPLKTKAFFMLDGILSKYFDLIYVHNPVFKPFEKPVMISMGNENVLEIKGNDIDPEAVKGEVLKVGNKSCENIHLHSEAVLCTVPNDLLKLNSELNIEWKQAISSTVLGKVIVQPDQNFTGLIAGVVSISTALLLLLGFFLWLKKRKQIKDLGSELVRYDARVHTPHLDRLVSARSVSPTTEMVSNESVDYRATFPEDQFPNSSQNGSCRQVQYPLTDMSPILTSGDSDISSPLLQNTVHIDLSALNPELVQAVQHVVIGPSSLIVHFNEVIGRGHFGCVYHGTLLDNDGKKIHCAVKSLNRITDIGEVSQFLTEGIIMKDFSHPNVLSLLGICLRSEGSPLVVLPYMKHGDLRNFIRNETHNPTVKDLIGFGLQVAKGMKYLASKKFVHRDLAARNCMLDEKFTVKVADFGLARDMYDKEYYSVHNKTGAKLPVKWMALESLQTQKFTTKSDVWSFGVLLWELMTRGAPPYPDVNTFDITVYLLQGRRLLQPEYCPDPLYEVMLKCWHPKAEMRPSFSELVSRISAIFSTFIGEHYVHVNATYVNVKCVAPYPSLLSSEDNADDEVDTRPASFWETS
Proto-oncogene tyrosine-protein kinase receptor Ret (Homo sapiens), sequence (P07949 whole entry): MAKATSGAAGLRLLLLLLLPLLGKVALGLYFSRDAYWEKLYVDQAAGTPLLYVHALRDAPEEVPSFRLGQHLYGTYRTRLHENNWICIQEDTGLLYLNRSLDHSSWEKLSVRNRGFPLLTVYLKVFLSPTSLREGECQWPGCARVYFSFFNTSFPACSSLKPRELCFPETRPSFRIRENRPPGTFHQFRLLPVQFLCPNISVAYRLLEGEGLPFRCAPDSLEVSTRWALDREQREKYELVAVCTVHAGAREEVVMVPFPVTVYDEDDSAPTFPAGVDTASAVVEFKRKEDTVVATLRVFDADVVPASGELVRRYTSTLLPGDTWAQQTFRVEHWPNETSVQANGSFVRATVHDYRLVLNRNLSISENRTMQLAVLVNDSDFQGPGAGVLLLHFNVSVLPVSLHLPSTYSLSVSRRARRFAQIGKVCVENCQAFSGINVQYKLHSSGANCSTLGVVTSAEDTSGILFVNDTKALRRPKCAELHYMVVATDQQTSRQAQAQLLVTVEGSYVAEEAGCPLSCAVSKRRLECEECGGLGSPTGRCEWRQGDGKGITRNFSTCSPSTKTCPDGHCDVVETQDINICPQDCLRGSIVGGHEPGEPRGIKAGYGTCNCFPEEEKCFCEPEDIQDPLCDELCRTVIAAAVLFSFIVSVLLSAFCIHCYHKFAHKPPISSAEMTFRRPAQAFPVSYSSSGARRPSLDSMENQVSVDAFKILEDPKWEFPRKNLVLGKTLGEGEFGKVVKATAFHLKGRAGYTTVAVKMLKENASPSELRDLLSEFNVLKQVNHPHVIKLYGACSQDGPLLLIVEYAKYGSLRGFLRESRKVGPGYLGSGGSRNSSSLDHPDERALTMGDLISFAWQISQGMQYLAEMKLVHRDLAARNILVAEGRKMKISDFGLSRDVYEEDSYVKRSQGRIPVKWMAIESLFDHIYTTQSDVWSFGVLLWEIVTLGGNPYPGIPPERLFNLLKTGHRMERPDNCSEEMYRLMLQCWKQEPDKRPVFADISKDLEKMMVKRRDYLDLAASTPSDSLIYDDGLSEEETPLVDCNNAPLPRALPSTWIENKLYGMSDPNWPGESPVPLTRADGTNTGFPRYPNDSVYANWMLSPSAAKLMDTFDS
MAP/microtubule affinity-regulating kinase 4, sequence (Q96L34 whole entry): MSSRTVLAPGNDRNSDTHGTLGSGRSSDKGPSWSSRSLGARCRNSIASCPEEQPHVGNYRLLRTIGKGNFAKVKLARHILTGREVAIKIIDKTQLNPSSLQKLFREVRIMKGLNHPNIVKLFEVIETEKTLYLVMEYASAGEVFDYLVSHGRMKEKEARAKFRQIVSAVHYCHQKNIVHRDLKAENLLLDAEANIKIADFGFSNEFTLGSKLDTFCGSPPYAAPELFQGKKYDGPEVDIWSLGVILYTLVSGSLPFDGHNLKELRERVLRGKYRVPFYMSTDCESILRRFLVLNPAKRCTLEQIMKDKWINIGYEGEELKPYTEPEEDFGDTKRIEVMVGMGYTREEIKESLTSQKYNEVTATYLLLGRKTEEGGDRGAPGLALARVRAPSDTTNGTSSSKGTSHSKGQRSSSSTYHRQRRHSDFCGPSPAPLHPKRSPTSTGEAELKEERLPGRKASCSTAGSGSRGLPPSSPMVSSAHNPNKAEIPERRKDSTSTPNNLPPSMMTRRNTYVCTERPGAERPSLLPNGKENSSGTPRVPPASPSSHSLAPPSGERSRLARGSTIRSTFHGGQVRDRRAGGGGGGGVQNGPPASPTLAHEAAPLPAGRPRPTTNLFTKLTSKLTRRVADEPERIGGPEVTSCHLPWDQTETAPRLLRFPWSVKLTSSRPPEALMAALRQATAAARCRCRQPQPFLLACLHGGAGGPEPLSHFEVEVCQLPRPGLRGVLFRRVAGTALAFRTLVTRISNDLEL

Consider `COc1cc2c(Oc3ccc(NS(=O)(=O)c4cc(F)ccc4F)cc3F)ccnc2cc1OCCCN1CCN(C)CC1`, for which the “Kd(free)” value amounted to 5.975 µM in data set [1] and 0.041 µM in data set [2].
Regarding `COc1cc2c(Oc3ccc(NS(=O)(=O)c4ccccc4C(F)(F)F)cc3F)ccnc2cc1OCCCN1CCN(C)CC1`, the inhibition result in data set [3], in data set [4], in data set [5] and in data set [6] was “Active” throughout.
Regarding `COc1cc2c(Oc3ccc(NS(=O)(=O)c4cc(F)ccc4F)cc3F)ccnc2cc1OCCCN1CCCC(C)C1` (configuration not stated), in data set [7], the Activity result is “Non-Toxic”.
